Laboratory results from ChEMBL document CHEMBL4043171, “Chemoselective fluorination and chemoinformatic analysis of griseofulvin: Natural vs fluorinated fungal metabolites” (Bioorg Med Chem, 2017).
The source made the active and inactive calls. The calls are words filed in the database; no cut-off is given here.

How the values were obtained:
OVCAR-3 [1] = assay: Cytotoxicity against human OVCAR3 cells assessed as reduction in cell viability at 50 uM by cell titer 96 aqueous one solution cell proliferation assay; assay type: functional, cell-based
MDA-MB-231 = assay: Cytotoxicity against human MDA-MB-231 cells assessed as reduction in cell viability at 50 uM by cell titer 96 aqueous one solution cell proliferation assay; assay type: functional, cell-based
MDA-MB-435 [2] = assay: Cytotoxicity against human MDA-MB-435 cells assessed as reduction in cell viability at 50 uM by cell titer 96 aqueous one solution cell proliferation assay; assay type: functional, cell-based
Nannizzia gypsea = assay: Antifungal activity against Microsporum gypseum at 25 ug/disc incubated for 5 days by agar disk diffusion method; assay type: functional; details: 120 h, read-out: DIZ
In short: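 Conidia of M. gypseum, kept on Sabouraud dextrose agar, were harvested in sterile water and adjusted to 0.5–1.0 OD at 600 nm (~10^5 cells/mL). The suspension was seeded onto Mueller-Hinton agar with 2% glucose and 0.5 µg/ml methylene blue. Compounds in DMSO were loaded at 25 µg per 6 mm paper disk. Inhibition-zone diameters (mm) were read after 5 d, as mean ± SD of four replicates.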

Huh7.5.1 = assay: Cytotoxicity against human Huh7.5.1 cells assessed as reduction in cell viability by ATPlite assay; details: Huh-7.5.1
OVCAR-3 [3] = assay: Cytotoxicity against human OVCAR3 cells assessed as reduction in cell viability by cell titer 96 aqueous one solution cell proliferation assay; assay type: functional, cell-based
MDA-MB-435 [4] = assay: Cytotoxicity against human MDA-MB-435 cells assessed as reduction in cell viability by cell titer 96 aqueous one solution cell proliferation assay; assay type: functional, cell-based
In short: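 Cells were grown in RPMI 1640 with 10% FBS and penicillin/streptomycin at 37°C under 5% CO2. Log-phase cells were trypsinized, washed twice, seeded at 5,000 per well and incubated overnight. Compounds were added at final 20, 4, 0.8, 0.16 and 0.032 µM in 0.5% DMSO and incubated for 72 h at 37 °C. Viability was read by MTS-type absorbance assay as % survival versus DMSO control. Vinblastine served as positive control.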

`COC1=CC(=O)C[C@@H](C)[C@]12Oc1cc(OC)cc(OC)c1C2=O` was tested, and the Activity (OVCAR-3 [1]) was “inactive”, the Activity (MDA-MB-231) was “inactive” and the Activity (MDA-MB-435 [2]) was “inactive”. For the same compound, the zone of inhibition at 25 µg/disc (Nannizzia gypsea) was 0 mm.

For `COC1=CC(=O)[C@H](O)[C@@H](C)[C@]12Oc1cc(OC)cc(OC)c1C2=O`, the Activity (OVCAR-3 [1]) was “inactive”, the Activity (MDA-MB-231) was “inactive” and the Activity (MDA-MB-435 [2]) was “inactive”. For the same compound, the zone of inhibition at 25 µg/disc (Nannizzia gypsea) was 0 mm.

With `COC1=CC(=O)C[C@@H](C)[C@]12Oc1c(Cl)c(O)cc(OC)c1C2=O` the Activity (OVCAR-3 [1]) was “inactive”, the Activity (MDA-MB-231) was “inactive” and the Activity (MDA-MB-435 [2]) was “inactive”. For the same compound, the zone of inhibition at 25 µg/disc (Nannizzia gypsea) was 0 mm.

With `COC1=CC(=O)[C@H](O)[C@@H](C)[C@]12Oc1cc(OC)c(F)c(OC)c1C2=O` the Activity (OVCAR-3 [1]) was “inactive”, the Activity (MDA-MB-231) was “inactive” and the Activity (MDA-MB-435 [2]) was “inactive”. For the same compound, the zone of inhibition at 25 µg/disc (Nannizzia gypsea) was 0 mm.

`COC1=CC(=O)C[C@@H](C)[C@]12Oc1c(Cl)c(OC)c(F)c(OC)c1C2=O` was tested, and the Activity (OVCAR-3 [1]) was “inactive”, the Activity (MDA-MB-231) was “inactive” and the Activity (MDA-MB-435 [2]) was “inactive”. It also gave a zone of inhibition at 25 µg/disc (Nannizzia gypsea) of 23 mm.

For `COC1=CC(=O)C[C@@H](C)[C@]12Oc1c(Cl)c(OC)cc(OC)c1C2=O` [GRISEOFULVIN], the Activity (MDA-MB-231) was “inactive”, the IC50 (Huh7.5.1) was 10 to 25 µM and the IC50 (OVCAR-3 [3]) was 48.5 µM. For the same compound, the IC50 (MDA-MB-435 [4]) was 6.4 µM and the zone of inhibition at 25 µg/disc (Nannizzia gypsea) was 35 mm.

With `COC1=CC(=O)C2=C(O[C@]3(C2=O)C(OC)=CC(=O)C[C@H]3C)C1(F)Cl` (mixture of isomers) the Activity (OVCAR-3 [1]) was “inactive”, the Activity (MDA-MB-231) was “inactive” and the Activity (MDA-MB-435 [2]) was “inactive”. The zone of inhibition at 25 µg/disc (Nannizzia gypsea) was 0 mm.

`COC1=CC(=O)[C@H](O)[C@@H](C)[C@]12Oc1c(F)c(OC)cc(OC)c1C2=O` was tested, and the Activity (OVCAR-3 [1]) was “inactive”, the Activity (MDA-MB-231) was “inactive” and the Activity (MDA-MB-435 [2]) was “inactive”. For the same compound, the zone of inhibition at 25 µg/disc (Nannizzia gypsea) was 0 mm.

For `COC1=CC(=O)C[C@@H](C)[C@]12Oc1c(F)c(OC)cc(OC)c1C2=O`, the Activity (OVCAR-3 [1]) was “inactive”, the Activity (MDA-MB-231) was “inactive” and the IC50 (Huh7.5.1) was 10 to 25 µM. It also gave an IC50 (MDA-MB-435 [4]) of 22 µM and a zone of inhibition at 25 µg/disc (Nannizzia gypsea) of 34 mm.

With `COC1=CC(=O)[C@H](O)[C@@H](C)[C@]12Oc1c(Cl)c(OC)cc(OC)c1C2=O` the Activity (OVCAR-3 [1]) was “inactive”, the Activity (MDA-MB-231) was “inactive” and the Activity (MDA-MB-435 [2]) was “inactive”. For the same compound, the zone of inhibition at 25 µg/disc (Nannizzia gypsea) was 0 mm.

For `COC1=CC(=O)C[C@@H](C)[C@]12Oc1cc(OC)c(F)c(OC)c1C2=O`, the Activity (OVCAR-3 [1]) was “inactive”, the Activity (MDA-MB-231) was “inactive” and the Activity (MDA-MB-435 [2]) was “inactive”. The zone of inhibition at 25 µg/disc (Nannizzia gypsea) was 0 mm.

`COC1=CC(=O)C[C@@H](C)[C@]12Oc1cc(O)cc(OC)c1C2=O` was tested, and the Activity (OVCAR-3 [1]) was “inactive”, the Activity (MDA-MB-231) was “inactive” and the Activity (MDA-MB-435 [2]) was “inactive”. For the same compound, the zone of inhibition at 25 µg/disc (Nannizzia gypsea) was 0 mm.
